# Measured values from PMC3240737 (Journal of medicinal chemistry, 2011).
# Residues, ends and D or L forms follow the SMILES beside them.
# Columns and labels:
# [1] = system: Aβ42-induced toxicity in differentiated PC-12 cells; test: Inhibition of Aβ42-induced neurotoxicity, MTT assay; format: cell-based, rat; conditions: for Inhibition of Aβ42-induced neurotoxicity, single-dose screen: Aβ42 10 μM with 10-fold excess of derivative, 24 h, MTT, n ≥ 18
# [2] = system: α-synuclein-induced toxicity in differentiated PC-12 cells; test: Inhibition of α-synuclein-induced toxicity, MTT assay; format: cell-based, rat; conditions: α-synuclein 15 μM, increasing Aβ(39–42) concentrations, 24 h, n ≥ 15
# Method in brief: (§1)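 PC-12 cells differentiated with nerve growth factor (100 ng/mL, 48 h), then exposed for 24 h to the toxin with or without a range of test compound concentrations. Viability by MTT, scaled between medium and 1 μM staurosporine full kill (100% reduction). Controls were NaOH-matched vehicle and medium alone. Mean ± SEM of ≥3 independent experiments, 5 replicates per point.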
# [3] = system: alamethicin-induced toxicity in differentiated PC-12 cells; test: Inhibition of alamethicin-induced toxicity, MTT assay; format: cell-based, rat; conditions: alamethicin 4 μM, increasing Aβ(39–42) concentrations, 24 h, n ≥ 15
# Method in brief: as §1
# WT Aβ42 = WT Aβ42 (Homo sapiens, UniProt P05067); test: Intrinsic Y fluorescence; format: binding; conditions: peptide 50 μM, pH 7.4, 22°C
# Method in brief: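 HFIP-treated peptide films were dissolved in 60 mM NaOH (10% of final volume) and diluted in 10 mM sodium phosphate, pH 7.4, to nominal Aβ42 5 μM ± test peptide 50 μM. Samples were spun at 5,000 g for 1 min, with concentrations verified by amino acid analysis. Ex 280 nm, em 290–400 nm, 22°C, ≥10 scans immediately. Buffer-subtracted, area integrated per micromole, normalized to Aβ42 alone; 4 experiments.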
# [Y20]Aβ42 = [Y20]Aβ42 (Homo sapiens, UniProt P05067, F691Y/Y681F); test: Intrinsic Y fluorescence; format: binding; conditions: [Y20]Aβ42 5 μM, peptide 50 μM, pH 7.4, 22°C
# [Y30]Aβ42 = [Y30]Aβ42 (Homo sapiens, UniProt P05067, A701Y/Y681F); test: Intrinsic Y fluorescence; format: binding; conditions: [Y30]Aβ42 5 μM, peptide 50 μM, pH 7.4, 22°C
# [Y42]Aβ42 = [Y42]Aβ42 (Homo sapiens, UniProt P05067, A713Y/Y681F); test: Intrinsic Y fluorescence; format: binding; conditions: [Y42]Aβ42 5 μM, peptide 50 μM, pH 7.4, 22°C
# [4] = system: mouse primary hippocampal neurons; conditions: cited from earlier work
# [Y1]Aβ42 = [Y1]Aβ42 (Homo sapiens, UniProt P05067, D672Y/Y681F); test: Intrinsic Y fluorescence; format: binding; conditions: [Y1]Aβ42 5 μM, peptide 50 μM
molecule,measurement,setting,value
CC[C@H](C)[C@H](NC(=O)[C@@H](NC(=O)[C@@H](N)C(C)C)C(C)C)C(=O)N[C@@H](C)C(=O)O [Aβ(39–42)],Dose dependence of inhibition of Aβ42-induced toxicity,"[1]; Aβ42 10 μM, MTT and LDH",dose-dependent inhibition
same,Protection from α-synuclein-induced toxicity,[2],only weak protection
same,Protection from alamethicin-induced toxicity,[3],only weak protection
same,Change of WT Aβ42 fluorescence upon addition of peptide,WT Aβ42; WT Aβ42 5 μM,did not change significantly
same,Change of [Y20]Aβ42 fluorescence upon addition of peptide,[Y20]Aβ42,did not change significantly
same,Change of [Y30]Aβ42 fluorescence upon addition of peptide,[Y30]Aβ42,did not change significantly
same,Change of [Y42]Aβ42 fluorescence upon addition of peptide,[Y42]Aβ42,did not change significantly
same,Rescue from Aβ42-induced inhibition of miniature excitatory postsynaptic current frequency,[4],significantly rescued
CC[C@H](C)[C@H](NC(=O)[C@@H](NC(=O)[C@@H](N)C(C)C)C(C)C)C(=O)N[C@@H](C)C(N)=O [VVIA-NH2] (H-VVIA-NH2),"Inhibition of Aβ42-induced neurotoxicity, single-dose screen",[1],as active as Aβ(39–42)
same,Fold lower [Y1]Aβ42 fluorescence increase than with unmodified Aβ(39–42),[Y1]Aβ42,1.8 times
same,Decrease of [Y30]Aβ42 fluorescence upon addition of peptide,[Y30]Aβ42; mean ± SEM of 4 experiments,24 ± 3%
Ac-AIVV,"Inhibition of Aβ42-induced neurotoxicity, single-dose screen",[1],no inhibitory activity
same,[Y1]Aβ42 fluorescence increase compared with Aβ(39–42),[Y1]Aβ42; Fig. S3,significantly lower
Ac-VVIA,"Inhibition of Aβ42-induced neurotoxicity, single-dose screen",[1],no inhibitory activity
same,Decrease of Aβ42 fluorescence upon addition of peptide,"WT Aβ42; Aβ42 5 μM, mean ± SEM of 4 experiments",19 ± 3%
VVAA,"Inhibition of Aβ42-induced neurotoxicity, single-dose screen",[1],lost inhibitory activity
